We go through six compounds from ChEMBL document CHEMBL1772994, “Metabolic stability of 6,7-dialkoxy-4-(2-, 3- and 4-[18F]fluoroanilino)quinazolines, potential EGFR imaging probes” (Bioorg Med Chem, 2011).

Series [1] relates to Hepatocyte. The experiment in a line: Metabolic stability in cryopreserved human hepatocytes after 90 mins by radio-TLC assay. The note with it: 1.5 h. It counts as ADME, cell-based. The gist of the method:
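Cryopreserved female human hepatocytes were thawed and resuspended in modified Krebs-Henseleit buffer, and the radiotracer in buffer was added to cell wells. Incubation was at 37 °C, 5% CO2. Aliquots taken at 5–120 min went into MeOH (2 volumes), were vortexed and centrifuged at 10,000 G for 5 min. Supernatant was run on silica TLC (10% EtOH/EtOAc) and read by radio-TLC scan. Viability was checked by Trypan Blue.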

Series [2] relates to Mus musculus. The experiment in a line: Biodistribution in tumor of EGFR positive-MDA-MB-468 cells-xenografted tumor-bearing nude SCID mouse at 1 to 2 MBq, iv after 1 hr postinjection. The note with it: in vivo. In kind it is ADME, organism-based, Neoplasm. The method in brief:
(§1)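 Nude SCID mice bearing subcutaneous MDA-MB-468 flank xenografts (about 1 million cells), with MDA-MB-435 (about 1 million cells) implanted in the shoulder in some cohorts. Under isoflurane, 1–2 MBq radiotracer in saline was given by tail-vein injection. Mice (n = 4 per time point) were euthanized 1–3 h post injection. Blood, tumor and tissues were weighed and counted, giving decay-corrected %ID/g.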

Series [3] deals with Mus musculus. Put plainly: Biodistribution in tumor of EGFR negative-MDA-MB-435 cells-xenografted tumor-bearing nude SCID mouse at 1 to 2 MBq, iv after 1 hr postinjection. Conditions: in vivo; call rule not given here. In kind it is ADME, organism-based, Neoplasm. The gist of the method: as §1
The subject of series [4] is Mus musculus. The experiment in a line: Biodistribution in tumor of 1 mg/kg PD153035 pretreated EGFR positive-MDA-MB-468 cells-xenografted tumor-bearing nude SCID mouse 1 to 2 MBq, iv after 1 hr relative to control. It counts as ADME, organism-based, Neoplasm. Conditions: in vivo. More on the design: dose 1 mg/kg, route intravenous. The method in brief:
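A blocking arm received PD153035 1 mg/kg iv one hour before tail-vein injection of 1–2 MBq radiotracer in saline under isoflurane, compared with a control group. Nude SCID mice bore MDA-MB-468 flank xenografts (n = 4 per time point). Tumor was excised, weighed and counted, giving decay-corrected %ID/g.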

Series [5] deals with Bone. Put plainly: Biodistribution in tumor-bearing nude SCID mouse bone at 1 to 2 MBq, iv after 1 hr postinjection. In kind it is ADME, organism-based, Bone element. The note with it: in vivo. The method in brief: as §1
The subject of series [6] is Bone. The experiment in a line: Biodistribution in tumor-bearing nude SCID mouse bone at 1 to 2 MBq, iv after 3 hrs postinjection. It counts as ADME, organism-based, Bone element. The note with it: in vivo. The method in brief: as §1
The test system of series [7] is Mus musculus. Put plainly: Biodistribution in tumor of EGFR positive-MDA-MB-468 cells-xenografted tumor-bearing nude SCID mouse at 1 to 2 MBq, iv after 1 to 3 hrs postinjection. The note with it: in vivo.
Series [8] relates to Mus musculus. Put plainly: Biodistribution in tumor of EGFR negative-MDA-MB-435 cells-xenografted tumor-bearing nude SCID mouse at 1 to 2 MBq, iv after 1 to 3 hrs postinjection. The note with it: in vivo.
Series [9] concerns Bone. The experiment in a line: Biodistribution in tumor-bearing nude SCID mouse bone at 1 to 2 MBq, iv after 2 hrs postinjection. It counts as ADME, organism-based, Bone element. The note with it: in vivo. The method in brief:
as §1

SMILES strings stand for the structures.

`COc1cc2ncnc(Nc3ccccc3[18F])c2cc1OC`: the Stability entry in series [1] is “Stable”. For the same compound, the Drug uptake in series [2] is reported as less than 0.6%; in series [3], less than 0.6%; in [4] it was “Active”; in series [5], 2%; in [6] it was 2%; in series [7], less than 0.6%. In addition, the Drug uptake in series [8] was less than 0.6%.
For the compound `COc1cc2ncnc(Nc3ccc([18F])cc3)c2cc1OC`, the Stability entry in [1] is recorded as “Unstable”. Besides, the Drug uptake was less than 0.6% in [2]; less than 0.6% in [3]; 5% in series [5]; 5% in [9]; less than 0.6% in [7]; less than 0.6% in [8].
For `CCOc1cc2ncnc(Nc3ccc([18F])cc3)c2cc1OCC`, the Stability entry in series [1] was “Unstable”. Also, the Drug uptake was less than 0.6% in [2]; less than 0.6% in [3]; 5% in series [5]; 5% in series [9]; less than 0.6% in [7]; less than 0.6% in [8].
As to `CCOc1cc2ncnc(Nc3cccc([18F])c3)c2cc1OCC`, in [1], the Stability entry is recorded as “Stable”.
Still for that read-out and setting: for `COc1cc2ncnc(Nc3cccc([18F])c3)c2cc1OC` the value was “Stable”.
`CCOc1cc2ncnc(Nc3ccccc3[18F])c2cc1OCC`: the Stability entry in series [1] is on record as “Stable”. Also, the Drug uptake in series [2] was less than 0.6%; in series [3], less than 0.6%; in [5] it was 2%; in series [6], 2%; in [7], less than 0.6%; in series [8] it was less than 0.6%.
